In ChEMBL document CHEMBL4052582, “A Versatile Method to Determine the Cellular Bioavailability of Small-Molecule Inhibitors” (J Med Chem, 2017):

How the values were obtained:
[1] = Retention time of the compound by HPLC/DAD analysis
Outline: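 Agilent HPLC with DAD, detection at 254/355 nm or 235/355 nm. Kromasil C18 column (4.6 × 250 mm), 20 μL injection. Gradient from H2O (0.1% TFA) to 50:50 MeCN over 0–18 min, then to 100% MeCN by 20 min, held to 25 min, at 1.5 mL/min.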

[2] = Stability of the compound in DMEM medium assessed as parent compound remaining at 100 uM after 72 hrs in absence of 10% FBS by HPLC method
Outline: (§1)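 Compound added at 100 μM final (0.02% v/v DMSO) to 5 mL DMEM with or without 10% FBS in T-25 flasks, no cells; incubated 37 °C in CO2 incubator for 3–72 h. Aliquots drawn at each time point and analysed by HPLC; parent remaining taken from chromatogram AUC relative to starting time point. Triplicate.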

[3] = Drug uptake in human MDA-MB-231 cells assessed per million cells at 10 uM in presence of 1% FBS after 24 hrs incubation by HPLC-MS analysis; format: ADME, cell-based; conditions: mda-mb-231, 24 h
Outline: (§2)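 MDA-MB-231 cells grown in T-25 flasks in DMEM/10% FBS to ~70% confluency, then given fresh DMEM with the stated FBS plus inhibitor (0.02% DMSO final), 37 °C, 24 h. Cells washed with cold PBS ×3, extracted overnight at 4 °C with cold MeCN/MeOH 1:1, centrifuged, quantified by HPLC against calibration curves, corrected for dilution, cell number and solvent extraction efficiency; nmol per million cells; triplicate, mean ± SD.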

[4] = Stability of the compound in DMEM medium assessed as parent compound remaining at 100 uM after 24 hrs in presence of 10% FBS by HPLC method; outline: as §1
[5] = Stability of the compound in DMEM medium assessed as parent compound remaining at 100 uM after 72 hrs in presence of 10% FBS by HPLC method
Outline: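 Compound at 100 μM final (0.02% DMSO) in 5 mL DMEM with or without 10% FBS, cell-free in T-25 flasks, 37 °C in CO2 incubator for 3–72 h. Aliquots analysed by HPLC. Percent remaining derived from chromatogram AUC relative to starting time point. Triplicate.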

[6] = Drug uptake in human MDA-MB-231 cells assessed per million cells at 10 uM in presence of 5% FBS after 6 hrs at 4 degC by HPLC-MS analysis; format: ADME, cell-based; conditions: mda-mb-231, 6 h
Outline: (§3)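 Confluent (~70%) MDA-MB-231 cells given inhibitor in 5 mL cold DMEM with 0.02% DMSO (10% FBS for BRD-targeting inhibitors, 5% FBS for β-catenin/BCL9 inhibitors), held at 4 °C for 6 h; then washed, extracted overnight at 4 °C in MeCN/MeOH 1:1, HPLC quantified; triplicate, mean ± SD divided by solvent extraction efficiency.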

[7] = Drug uptake in human MDA-MB-231 cells assessed as intracellular concentration at 0.065 umol in presence of 10% FBS after 24 hrs by HPLC-MS analysis; format: ADME, cell-based; conditions: mda-mb-231, 24 h; outline: as §2
[8] = Drug uptake in human MDA-MB-231 cells assessed per million cells preincubated for 6 hrs followed by trypsin-EDTA digestion for 2 mins measured after overnight incubation at 4 degC by HPLC-MS analysis; format: ADME, cell-based; conditions: mda-mb-231, 2 min
Outline: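 After 6 h inhibitor exposure at 37 °C, MDA-MB-231 cells washed three times with ice-cold PBS, detached with 0.25% trypsin/1 mM EDTA in PBS for 2 min at 37 °C, resuspended in cold DMEM, washed once in ice-cold PBS, extracted with cold MeCN/MeOH 1:1, HPLC quantified; triplicate, mean ± SD divided by extraction efficiency.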

[9] = Drug uptake in human MDA-MB-231 cells assessed per million cells at 10 uM in presence of 10% FBS after 24 hrs incubation by HPLC-MS analysis; format: ADME, cell-based; conditions: mda-mb-231, 24 h; outline: as §2
[10] = Drug uptake in human MDA-MB-231 cells assessed per million cells preincubated for 6 hrs followed by solvent addition measured after overnight incubation at 4 degC by HPLC-MS analysis; format: ADME, cell-based; conditions: mda-mb-231, 6 h
[11] = Drug uptake in human MDA-MB-231 cells assessed per million cells at 10 uM in presence of 5% FBS after 24 hrs incubation by HPLC-MS analysis; format: ADME, cell-based; conditions: mda-mb-231, 24 h; outline: as §2
[12] = Apparent permeability at 200 uM after 5 hrs by PAMPA; format: physicochemical
Outline: (§4)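 Artificial membrane of 1% egg lecithin in n-dodecane on a filter plate; compound at 200 μM on donor side, 5 h at room temperature; compound quantified by HPLC/DAD; percent transport and apparent permeability calculated from previously published equations.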

[13] = Drug uptake in human MDA-MB-231 cells assessed as cell bound drug level per million cells at 2 uM in presence of 5% FBS after 6 hrs at 4 degC by HPLC-MS analysis; format: ADME, cell-based; conditions: mda-mb-231, 6 h; outline: as §3
[14] = Drug uptake in human MDA-MB-231 cells assessed as extracted concentration at 1 uM after 24 hrs by HPLC-MS analysis; format: ADME, cell-based; conditions: mda-mb-231, 24 h
Outline: (§5)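 MDA-MB-231 cells at ~70% confluency in T-25 flasks exposed to a range of inhibitor input concentrations in DMEM with FBS, 0.02% DMSO, 37 °C, 24 h; cold PBS washes, overnight MeCN/MeOH 1:1 extraction at 4 °C, HPLC quantification against calibration curves with extraction-efficiency correction.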

[15] = Drug uptake in human MDA-MB-231 cells assessed as extracted concentration at 10 uM after 24 hrs by HPLC-MS analysis; format: ADME, cell-based; conditions: mda-mb-231, 24 h; outline: as §5
[16] = Drug uptake in human MDA-MB-231 cells assessed as extracellular concentration at 0.065 umol in presence of 10% FBS after 24 hrs by HPLC-MS analysis; format: ADME, cell-based; conditions: mda-mb-231, 24 h
Outline: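 MDA-MB-231 cells incubated 24 h at 37 °C with inhibitor in 5 mL DMEM with the stated FBS. Media plus cold PBS washes pooled, dried; cells extracted with MeCN/MeOH 1:1; HPLC peak areas of both fractions compared by mass balance with the input moles added to medium.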

[17] = Drug accumulation in human MDA-MB-231 cells at 10 uM in presence of 10% FBS after 24 hrs incubation by HPLC-MS analysis; format: ADME, cell-based; conditions: mda-mb-231, 24 h; outline: as §2
[18] = Solubility of the compound in DMEM medium up to 200 uM; format: physicochemical
[19] = Drug uptake in human MDA-MB-231 cells assessed as extracted concentration at 100 uM after 24 hrs by HPLC-MS analysis; format: ADME, cell-based; conditions: mda-mb-231, 24 h; outline: as §5
[20] = Stability in human MDA-MB-231 cells at 10 uM after 72 hrs by HPLC-MS analysis; format: ADME, cell-based; conditions: mda-mb-231, 72 h
Outline: (§6)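 Time course: inhibitor added to ~70%-confluent MDA-MB-231 cells in T-25 flasks, in 5 mL DMEM plus FBS (0.02% DMSO), incubated at 37 °C for 3–72 h. At each time point cells washed with cold PBS and extracted with cold MeCN/MeOH 1:1 overnight at 4 °C. Intracellular moles per million cells determined by HPLC calibration.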

[21] = Permeability assessed as drug transport at 200 uM after 5 hrs by PAMPA; format: physicochemical; outline: as §4
[22] = Drug uptake in human MDA-MB-231 cells after 6 hrs in presence of 10% FBS by HPLC-MS analysis; format: ADME, cell-based; conditions: mda-mb-231, 6 h
Outline: (§7)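 MDA-MB-231 cells at ~70% confluency in T-25 flasks, incubated 6 h at 37 °C with inhibitor in DMEM containing the stated FBS (0.02% DMSO). Parallel 6 h incubation at 4 °C in cold DMEM used to measure nonspecific cell-bound amount. Accurate intracellular moles = 37 °C value minus 4 °C value. Extraction with MeCN/MeOH 1:1, HPLC quantification, corrected for extraction efficiency. Triplicate.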

[23] = Stability in human MDA-MB-231 cells at 2 uM after 72 hrs by HPLC-MS analysis; format: ADME, cell-based; conditions: mda-mb-231, 72 h; outline: as §6
[24] = Drug uptake in human MDA-MB-231 cells assessed as non specific binding with culture plate at 2 uM in presence of 5% FBS after 6 hrs at 4 degC by HPLC-MS analysis; format: ADME, cell-based; conditions: mda-mb-231, 6 h
[25] = Drug uptake in human MDA-MB-231 cells assessed per million cells at 2 uM in presence of 1% FBS after 24 hrs incubation by HPLC-MS analysis; format: ADME, cell-based; conditions: mda-mb-231, 24 h; outline: as §2
[26] = tested on: MDA-MB-231; assay: Antiproliferative activity against human MDA-MB-231 cells after 72 hrs by MTS assay; format: functional, cell-based; conditions: MDA-MB-231, 72 h
[27] = Drug accumulation in human MDA-MB-231 cells at 2 uM in presence of 5% FBS after 24 hrs incubation by HPLC-MS analysis; format: ADME, cell-based; conditions: mda-mb-231, 24 h; outline: as §2
[28] = Drug uptake in human MDA-MB-231 cells assessed as extracted concentration at 20 uM after 24 hrs by HPLC-MS analysis; format: ADME, cell-based; conditions: mda-mb-231, 24 h; outline: as §5
[29] = Drug uptake in human MDA-MB-231 cells assessed per million cells at 2 uM in presence of 5% FBS after 24 hrs incubation by HPLC-MS analysis; format: ADME, cell-based; conditions: mda-mb-231, 24 h; outline: as §2
[30] = Drug uptake in human MDA-MB-231 cells assessed as extracted concentration at 0.2 uM after 24 hrs by HPLC-MS analysis; format: ADME, cell-based; conditions: mda-mb-231, 24 h; outline: as §5
[31] = Drug uptake in human MDA-MB-231 cells assessed as extracted concentration at 2 uM after 24 hrs by HPLC-MS analysis; format: ADME, cell-based; conditions: mda-mb-231, 24 h; outline: as §5
[32] = Drug uptake in human MDA-MB-231 cells assessed as intracellular concentration at 0.0103 umol in presence of 5% FBS after 24 hrs by HPLC-MS analysis; format: ADME, cell-based; conditions: mda-mb-231, 24 h; outline: as §2
[33] = Drug uptake in human MDA-MB-231 cells after 6 hrs in presence of 5% FBS by HPLC-MS analysis; format: ADME, cell-based; conditions: mda-mb-231, 6 h; outline: as §7

## CC(=O)c1cc(-c2cc(C(=O)NC3CC3)ccc2C)c2ncccn12
[1]
  Retention time: 16.4 min
[2]
  Stability: 94%
[3]
  Drug uptake: 0.069 nmol
[4]
  Stability: 94%
[5]
  Stability: Unstable
[6]
  Drug uptake: 0.025 nmol
[7]
  Drug uptake: 0.0012 µmol
[8]
  Drug uptake: 0.038 nmol
[9]
  Drug uptake: 0.12 nmol
[10]
  Drug uptake: 0.11 nmol
[11]
  Drug uptake: 0.074 nmol
[12]
  Papp at 5 h, 200 µM: 14.3 ×10⁻⁶ cm/s
[13]
  Drug uptake: 0.085 nmol
[14]
  Drug uptake: 0.035 µM
[15]
  Drug uptake: 0.1 µM
[16]
  Drug uptake: 0.059 µmol
[17]
  Drug uptake: 2%
[18]
  solubility: Soluble
[19]
  Drug uptake: 0.665 µM
[20]
  Stability: Stable
[21]
  Drug transport: 32.3%
[22]
  Drug uptake: Dose-dependent effect

## Cl.Cl.O=C(Nc1ccc(O[C@H]2CCNC2)c(-c2ccc(F)cc2)c1)c1ccc(O[C@H]2CCNC2)c(-c2ccc(F)c(F)c2)c1
[1]
  Retention time: 15.8 min
[2]
  Stability: 47%
[23]
  Stability: Stable
[5]
  Stability: 70%
[24]
  Drug uptake: 4%
[8]
  Drug uptake: 5.5 nmol
[25]
  Drug uptake: 6.1 nmol
[26]
  IC50: 2.3 µM
[27]
  Drug uptake: 98%
[10]
  Drug uptake: 6.7 nmol
[12]
  Papp at 5 h, 200 µM: 0.13 ×10⁻⁶ cm/s
[28]
  Drug uptake: 0.128 µM
[13]
  Drug uptake: 1 nmol
[18]
  solubility: Soluble
[29]
  Drug uptake: 6.5 nmol
[30]
  Drug uptake: 0.022 µM
[31]
  Drug uptake: 0.076 µM
[32]
  Drug uptake: 0.0101 µmol
[21]
  Drug transport: 0.2%
[33]
  Drug uptake: Dose-dependent effect
